In the library only some 1.9% were active in any assay of this set; here they are far more common.
M4 ag – agonists of human muscarinic M4 receptor (CHRM4); P08173; CHO-K1 hM4/Gqi5, Fluo-8 calcium fluorescence; vehicle 0%, full acetylcholine response 100%; activation, % at 3 µM; 360,000 compounds, 0.14% hits; AID 624127;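 active = activation above the run mean over all test wells plus 3 SD, cut at about 32% in these data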;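 also: peak over basal fluorescence ratio per well then scaled between controls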
Target sequence (P08173 whole entry, looked up): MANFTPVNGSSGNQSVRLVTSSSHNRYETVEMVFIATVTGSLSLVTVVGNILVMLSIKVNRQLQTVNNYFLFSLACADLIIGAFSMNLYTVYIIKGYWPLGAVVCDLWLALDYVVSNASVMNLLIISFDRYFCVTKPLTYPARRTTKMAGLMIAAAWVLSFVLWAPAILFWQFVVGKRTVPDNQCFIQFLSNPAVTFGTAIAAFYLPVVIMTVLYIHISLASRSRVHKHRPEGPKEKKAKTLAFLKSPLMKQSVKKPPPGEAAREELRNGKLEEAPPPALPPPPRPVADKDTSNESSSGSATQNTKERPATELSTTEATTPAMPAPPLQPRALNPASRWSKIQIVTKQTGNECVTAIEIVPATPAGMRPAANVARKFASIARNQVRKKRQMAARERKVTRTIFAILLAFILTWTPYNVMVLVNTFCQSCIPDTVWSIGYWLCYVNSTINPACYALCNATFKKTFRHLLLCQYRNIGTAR
CHRM5 antagonist – antagonists of human muscarinic M5 receptor (CHRM5). P08912. CHO-hM5 cells, Fluo-8 calcium fluorescence, ACh EC80. inhibition, % at 3 µM. 360,000 compounds, 0.59% hits. AID 624040;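 active = inhibition above a per-plate cutoff, the mean of that plate's test compounds plus 3 SD, cut at about 27% in these data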
CHRM5 PAM – potentiates acetylcholine response at human M5 receptor | P08912 | activation, % at 3 µM | CHO-K1 hM5, Fluo-8 calcium, ACh EC20 PAM; 0% = ACh EC20, 100% = ACh EC100 | 360,000 compounds, 0.3% hits;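 active = activation above the run cutoff, the mean activation of all test compounds plus 3 SD, cut at about 18% in these data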
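System: CHO-K1 cell line with stable human muscarinic M5 receptor expression | Also added: EC20 acetylcholine as agonist stimulus | Compound: One concentration, 3 µM final (nominal) | Timing: Fluo-8 loading 80 min at 37 °C plus 30 min room temperature | Measured by: Fluo-8 calcium dye fluorescence, kinetic read | Read-out basis: % activation, ACh-normalized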
CHRM4 antagonist – antagonists of human muscarinic M4 receptor (CHRM4); inhibition, % at 3 µM; CHO-hM4 cells, ACh EC80, Fluo-8 calcium fluorescence; AID 624125; 360,000 compounds, 0.73% hits;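 active = inhibition above its plate's cutoff, the mean inhibition of sample wells plus 3 SD, cut at about 27% in these data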
M4 PAM – positive allosteric modulators of human muscarinic M4 receptor; AID 624126; activation, % at 3 µM; 360,000 compounds, 0.4% hits; P08173; CHO-K1 hM4/Gqi5, Fluo-8 calcium fluorescence, ACh EC20; 0% = ACh EC20, 100% = maximal ACh;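 active = activation above its plate's cutoff, the mean activation of sample wells plus 3 SD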
CHRM5 agonist – agonists of human muscarinic M5 receptor (CHRM5) | P08912 | CHO-K1 hM5 cells, Fluo-8 calcium fluorescence; 0% DMSO wells, 100% maximal acetylcholine response | activation, % at 3 µM | 360,000 compounds, 0.19% hits | AID 624037;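 active = activation above the run's mean over test compounds plus 3 SD, cut at about 23% in these data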;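 also: signal is peak over basal fluorescence ratio across the kinetic read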
Numbers stand for hits; . = inactive.

SMILES	M4 ag	CHRM5 antagonist	CHRM5 PAM	CHRM4 antagonist	M4 PAM	CHRM5 agonist
COc1ccc(C2NC(=S)NC(O)(C(F)(F)F)C2C(=O)c2cccs2)cc1 (stereo not drawn)	.	.	.	43	.	.
CCN(C(=O)COC(=O)c1ccc2c(c1)OCO2)c1ccc(F)cc1	.	.	.	.	.	.
O=C(Cn1c2ccccc2c2nc3n(c(=O)c21)CCS3)Nc1ccccc1C(F)(F)F	.	.	19	.	.	.
COc1ccc(-c2nc3ccc(N4CCCC4)cc3c(=O)[nH]2)cc1OC	.	.	18.7	.	.	.
Cc1ccc(/C=N/N2CCN(Cc3ccc(Cl)cc3)CC2)o1	.	.	.	30.9	.	.
CCCCN(C)C(=O)c1sc(=O)n(Cc2c(C)cccc2C)c1C	.	.	.	.	.	.
CCOC(=O)C1=C[C@@H](CC)N(S(=O)(=O)c2ccc(C)cc2)[C@H]1c1ccccc1	.	.	.	.	.	.
Cc1cc(C)nc(NN2C(=O)C=CC2=O)n1	.	.	.	.	.	.
COc1ccc(NC(=O)C2CCCN(S(C)(=O)=O)C2)c(OC)c1 (stereo not drawn)	.	.	19	.	.	.
C#CC(=O)CC1(CN(Cc2ccccc2)C(=O)OC(C)(C)C)CCCCC1	.	.	.	32.0	.	.
O=S(=O)(c1cccs1)N1CCN(c2ccnc3cc(Cl)ccc23)CC1	.	.	.	100	.	.
COc1cc(C(=O)N(C)CCOc2ccc(C)cc2)ccc1OC1CCN(C(C)=O)CC1	.	.	.	.	.	.
CCNCCC(=O)N1c2ccccc2Sc2ccc(C(F)(F)F)cc21	.	99.8	.	95.7	.	.
COc1cccc(C(C(=O)NC2CCCC2)N(Cc2ccc(C)cc2)C(=O)c2ccco2)c1OC (stereo not drawn)	.	.	28.1	.	.	.
Cc1cccc(NC(=O)CCCN2C(=O)C3CC=CCC3C2=O)c1 (stereo not drawn)	.	.	.	.	.	.
COC(=O)c1c(-c2ccc(OC)c(OC)c2)csc1N	.	.	44	.	.	.
CCN(CC)S(=O)(=O)c1ccc(NC(=O)Nc2cccc(C(F)(F)F)c2)cc1	.	29.8	.	.	.	.
Cc1ccc(OCc2ccc(C(=O)NNC(=S)NCC3CCCO3)o2)c([N+](=O)[O-])c1 (stereo not drawn)	.	.	19	.	.	.
CN(C)/C=C/c1onc(-c2c(F)cccc2Cl)c1C#N	.	.	28	.	.	.
COc1ccc(/C=C(/NC(=O)c2ccco2)C(=O)Nc2cccc(C(=O)O)c2)cc1	.	.	.	.	.	.
COc1ccc(C2CC(=O)C(C=NCCO)=C(O)C2)cc1OC (stereo not drawn)	.	.	.	.	.	.
Cc1cc(C)c(OCC(=O)Nc2ccc(NC(=O)c3ccco3)cc2)c([N+](=O)[O-])c1	.	.	25.7	.	.	.
Cc1cccc(C)c1C(OCCN(C)C)C1CCCCC1 (stereo not drawn)	.	100	.	77	.	.
Nc1ccc(O)c(-c2nc3ccccc3s2)c1	.	.	.	.	.	.
N#Cc1cn(N2CCCCC2)c(=O)[nH]c1=O	.	.	.	.	.	.
SMILES	M4 ag	CHRM5 antagonist	CHRM5 PAM	CHRM4 antagonist	M4 PAM	CHRM5 agonist
Cc1c(Cl)cc(C(C)C)c(O)c1CN1CCOCC1	.	.	.	.	.	.
COc1ccc(/C=C/C(=O)OCC(=O)Nc2cc(C(N)=O)cc(C(N)=O)c2)cc1	.	.	18.1	.	.	.
CCOC(=O)c1sc(NC(=O)CSc2nc(C)cc(C)n2)c(C#N)c1C	.	.	.	.	.	.
CCCN(C(=O)Cc1csc(-c2ccccc2)n1)C1CCS(=O)(=O)C1 (stereo not drawn)	.	.	.	.	.	.
Fc1ccc(C[n+]2csc3ccccc32)cc1	.	43	.	28	.	46
C[C@@H]1CN([C@H](C)CO)C(=O)Cc2cc(NC(=O)Cn3cnnn3)ccc2O[C@@H]1CN(C)Cc1ccc(Cl)c(Cl)c1	.	.	.	.	.	.
CC[C@H](C)[C@H](NC(=O)OCc1ccccc1)C(=O)OCC(=O)Nc1ccc(N2CCOCC2)cc1	.	.	.	.	.	.
CCNC(=O)C1(C)CCCN(C(=O)c2nc3ccccc3s2)C1 (stereo not drawn)	.	.	.	.	.	.
CSc1nc2ccccc2n1Cc1c(Cl)cccc1Cl	.	.	21	.	.	.
OC(CC#CCN1CCCC1)(c1ccccc1)c1ccccc1	.	57.8	.	87.9	.	.
Cc1cc(NC(=O)COC(=O)Cn2[nH]c(=O)c3ccccc3c2=O)c([N+](=O)[O-])cc1C	.	.	.	.	.	.
CCOc1cc(-c2noc(N)c2C#N)cc(OCC)c1OCC	.	.	.	.	.	.
CCC(CC)C(C(=O)NCc1ccccc1)N(C)Cc1ccc(Cl)c(Cl)c1 (stereo not drawn)	.	.	.	.	.	.
CCCC(C)(C)C(=O)N1CCC1(C)C(=O)Nc1ccc2c(c1)OCCO2 (stereo not drawn)	.	.	.	.	.	.
CC1CCCN(S(=O)(=O)c2ccc(Cl)s2)C1 (stereo not drawn)	.	.	19	.	.	.
CN(CCO)c1cccc2c1S(=O)(=O)N[C@H](Cc1ccccc1)CO2	.	.	.	.	.	.
CCN(CC)CC(=O)NCC1(c2ccccc2)CCCC1	.	.	.	39	.	.
Cc1ccc(N2CC(C(=O)OCC(=O)Nc3c(C)cccc3C)CC2=O)cc1 (stereo not drawn)	.	.	.	.	.	.
COc1ccc(Cc2nnc(NC(=O)CSc3ccccc3)s2)cc1OC	.	.	.	.	.	28
CCOc1ccc(NC(=O)c2cc3c(=O)n(C)c4ccccc4c3n2C)cc1	.	.	.	.	.	.
CSc1ccccc1NC(=O)CN1CCCCC1C (stereo not drawn)	.	35	.	.	.	.
Cn1ccc(C(=O)OCC(=O)Nc2cccc(Cl)c2)n1	.	.	.	.	.	.
Nc1ncnc2c1ncn2[C@@H]1O[C@H](COP(=O)(O)OP(=O)(O)OP(=O)(O)O)[C@@H](O)[C@H]1O	96	.	.	.	.	46

Source: PubChem
